# Screens (PubChem)
# M4 ag: human M4 muscarinic receptor agonists, primary screen, CHO-K1 cells, Fluo-8 calcium fluorescence. Muscarinic acetylcholine receptor M4 (Homo sapiens), P08173. activation, % at 3 µM. 0.14% of 360,000 active. CHO-K1 hM4/Gqi5; vehicle 0%, full acetylcholine response 100%;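 active = activation above the run mean over all test wells plus 3 SD, cut at about 32% in these data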;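 note: peak over basal fluorescence ratio per well then scaled between controls; 0% = DMSO wells and 100% = acetylcholine at EC100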
# M5 antag: human M5 muscarinic receptor antagonists, primary screen, CHO cells, Fluo-8 calcium fluorescence. Muscarinic acetylcholine receptor M5 (Homo sapiens), P08912. CHO-hM5 cells, ACh EC80. inhibition, % at 3 µM. 0.59% of 360,000 active. AID 624040, 2012;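 active = inhibition above a per-plate cutoff, the mean of that plate's test compounds plus 3 SD, cut at about 27% in these data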;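 note: 0% = acetylcholine EC80 with DMSO and 100% = DMSO without agonist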
# Target sequence (P08912 whole entry, looked up): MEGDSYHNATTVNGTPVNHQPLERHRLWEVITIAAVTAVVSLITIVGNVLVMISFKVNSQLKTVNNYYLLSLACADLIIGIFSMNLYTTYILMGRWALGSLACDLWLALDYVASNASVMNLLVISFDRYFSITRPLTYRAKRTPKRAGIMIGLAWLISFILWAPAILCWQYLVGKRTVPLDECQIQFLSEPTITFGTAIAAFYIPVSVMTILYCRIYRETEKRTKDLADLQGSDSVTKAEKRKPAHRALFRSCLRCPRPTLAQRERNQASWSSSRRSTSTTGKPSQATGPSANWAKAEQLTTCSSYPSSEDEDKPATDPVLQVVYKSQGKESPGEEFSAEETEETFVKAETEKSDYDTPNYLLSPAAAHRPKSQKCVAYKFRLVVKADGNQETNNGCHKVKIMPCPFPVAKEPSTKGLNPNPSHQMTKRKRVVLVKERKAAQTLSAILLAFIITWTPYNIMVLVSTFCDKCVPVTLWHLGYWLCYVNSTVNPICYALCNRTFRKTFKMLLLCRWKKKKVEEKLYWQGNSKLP
# M4 PAM: human M4 muscarinic receptor positive allosteric modulators, primary screen, CHO-K1 cells, Fluo-8 calcium fluorescence; CHO-K1 hM4/Gqi5, ACh EC20; 0% = ACh EC20, 100% = maximal ACh; Muscarinic acetylcholine receptor M4 (Homo sapiens), P08173; AID 624126, 2012; 0.4% of 360,000 active; activation, % at 3 µM;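 active = activation above its plate's cutoff, the mean activation of sample wells plus 3 SD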
# M5 ag: human M5 muscarinic receptor agonists, primary screen, CHO-K1 cells, Fluo-8 calcium fluorescence; 0.19% of 360,000 active; CHO-K1 hM5 cells; 0% DMSO wells, 100% maximal acetylcholine response; AID 624037, 2012; activation, % at 3 µM;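 active = activation above the run's mean over test compounds plus 3 SD, cut at about 23% in these data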;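 note: signal is peak over basal fluorescence ratio across the kinetic read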
# M5 PAM: human M5 muscarinic receptor positive allosteric modulators, primary screen, CHO-K1 cells, Fluo-8 calcium fluorescence. Muscarinic acetylcholine receptor M5 (Homo sapiens), P08912. CHO-K1 hM5, ACh EC20 PAM; 0% = ACh EC20, 100% = ACh EC100. activation, % at 3 µM. 0.3% of 360,000 active. AID 624038, 2012;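 active = activation above the run cutoff, the mean activation of all test compounds plus 3 SD, cut at about 18% in these data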
#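 Replicates: One well per compound, no replicates | System: Human M5 receptor in CHO-K1 cells | Benchmarks: Low control EC20 acetylcholine (0%), high control EC100 acetylcholine (100%) | Probe or stimulus: Acetylcholine, EC20 level | Times: Fluo-8 loading 80 min at 37 °C plus 30 min room temperature | Signal: Intracellular calcium via Fluo-8 fluorescence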
# M4 antag: human M4 muscarinic receptor antagonists, primary screen, CHO cells, Fluo-8 calcium fluorescence; Muscarinic acetylcholine receptor M4 (Homo sapiens), P08173; inhibition, % at 3 µM; AID 624125, 2012; CHO-hM4 cells, ACh EC80; 0.73% of 360,000 active;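 active = inhibition above its plate's cutoff, the mean inhibition of sample wells plus 3 SD, cut at about 27% in these data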;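 note: 0% = acetylcholine EC80 with DMSO and 100% = DMSO without agonist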
# Starred values were filed as active, the others as inactive. Rows were chosen to be rich in hits. Some 1.9% of all compounds tested hit in one or more screens of this group.
SMILES,M4 ag,M5 antag,M4 PAM,M5 ag,M5 PAM,M4 antag
Cc1cccc(-c2noc(CCCC(=O)NC3CCCC3)n2)c1,11,18,6,2,-11,-2
Cn1cc(CN2CCCCC2C(=O)Nc2ccc(-n3cccn3)cc2)cn1 (stereo not drawn),0,27*,0,-7,-7,1
COc1ccc(NS(=O)(=O)c2ccc(/C=C/C(=O)O)cc2)cc1S(=O)(=O)N1CCOCC1,0,-3,0,-3,12,-2
O=C1NC[C@H](c2ccccc2)OC(=O)[C@@H](Cc2ccc(F)cc2)C/C=C\C[C@H]1CC(=O)N(CCO)Cc1ccccc1,36*,17,-11,8,-37,34*
COC(=O)c1c(-c2cccc(OC)c2)csc1N,1,-2,-4,0,2,5
COc1ccc(CC(=O)Nc2nnc(SCC(=O)NCc3ccco3)s2)cc1OC,1,8,3,0,2,-3
N#Cc1nc(-c2ccc(F)cc2)oc1N1CCN(C(=O)c2ccco2)CC1,1,13,-2,-3,-9,-12
O=C(CSc1ccc2nnc(CCNC(=O)c3ccc(F)cc3)n2n1)NCc1ccco1,-1,14,1,-3,-6,-4
CCN(CC)CCNC(=O)c1ccc(NC(=O)c2cn(-c3ccccc3)nc2-c2cccs2)cc1,7,16,-17,-10,-18,10
c1ccc(CCNc2ncnc3scc(C4COc5ccccc5O4)c23)cc1 (stereo not drawn),-1,15,-19,-4,-10,38*
O=C(CN1CCCC1)N1c2ccccc2Sc2ccc(C(F)(F)F)cc21,1,99*,-22,-12,-16,95*
CCNc1ccc(Br)cc(C(=O)/C=C/c2c(Cl)cccc2Cl)c1=O,3,10,-2,1,4,38*
O=C(O)c1cc(Cl)ccc1-c1ccc(/C=C/c2cc(C(F)(F)F)[nH]c(=O)n2)o1,39*,0,-5,42*,-3,12
NS(=O)(=O)c1ccc(Nc2nc(-c3ccc(O)cc3)cs2)cc1,2,12,-11,1,-11,19
CC(C)(C)OC(=O)NCc1ccc(CNC(=O)c2nc[nH]c2C(=O)NCc2ccc(CNC(=O)OC(C)(C)C)cc2)cc1,8,1,-4,5,-10,2
CCOc1ncccc1C(=O)OCC(=O)N(CC(C)C)c1c(N)n(Cc2ccccc2)c(=O)[nH]c1=O,0,2,-2,1,0,7
C=CCC[C@@H](Cc1ccc(F)cc1)C(=O)OC[C@@H]1CCCN1C(=O)[C@H](CC=C)CC(=O)N[C@H](CO)Cc1ccccc1,6,8,1,-2,-3,0
O=C(Nc1cccc(-c2cnc3ccccc3n2)c1)c1cccc(NC(=O)c2ccco2)c1,20,26,-24,4,-18,42*
Cc1nn(CC(=O)N2CCc3ccccc32)c(C)c1S(=O)(=O)NC(C)(C)C,2,6,16*,3,0,-9
O=C1CC(c2ccccc2F)C2=C(COC2=O)N1 (stereo not drawn),1,-10,2,-1,8,-5
CN(C)CCNc1ccc(Cl)cc1[N+](=O)[O-],1,30*,-13,-10,-19,9
COc1ccc(CCNC(=O)c2cccc(S(=O)(=O)N3CCc4ccccc4C3)c2)cc1,19,4,-9,0,-34,5
COc1cccc(CNc2ccc(F)c([N+](=O)[O-])c2)c1O,7,13,-7,1,-8,68*
COc1ccc(C(=O)C(C)Oc2cccc(NC(=O)c3cccc([N+](=O)[O-])c3)c2)cc1 (stereo not drawn),16,6,-24,4,-11,6
CCC1(C)CC2(CCCN(CCC(=O)c3ccccc3)C2)CCO1 (stereo not drawn),2,2,0,-11,8,-7
SMILES,M4 ag,M5 antag,M4 PAM,M5 ag,M5 PAM,M4 antag
COc1ccc(C(=O)/C=C2/C(=O)Nc3ccccc32)cc1,8,8,-10,12,11,4
CC1=CC(C)(C)N(C(=O)c2ccccc2)c2ccc(C)cc21,8,2,-5,23*,6,2
O=C(NCc1n[nH]c(=S)n1-c1cccc(Cl)c1)c1ccc(S(=O)(=O)N2CCCCC2)cc1,0,9,-5,-1,4,9
CCNc1nc(NCC)n2c(SCC(=O)Nc3cccc(Cl)c3)nnc2n1,0,-8,8,1,22*,-15
COc1ccc(OCC(=O)Nc2c(C(=O)N3CCC(N4CCCCC4)CC3)oc3ccccc23)cc1,7,10,-5,-5,-5,-7
COc1ccccc1NS(=O)(=O)c1cccc(NC(=O)Nc2cccc(Cl)c2)c1,18,59*,-15,5,-19,47*
O=C(C1CCCO1)N1CCN(C(c2ccccc2)c2ccccc2)CC1 (stereo not drawn),0,-4,-7,-7,-1,2
CC(=O)Nc1ccc(Nc2ncnc3c2cnn3-c2cccc(C)c2)cc1,0,-4,5,0,4,0
O=C(NCc1ccccc1)c1cccnc1Sc1ccccc1,1,-6,-4,-2,3,-4
CN(C)c1nn(C(=O)Nc2cccc(C(F)(F)F)c2)cc1-c1ccccc1,17,36*,-16,5,-15,27*
COc1cccc(CN2CC(C(=O)NCCOc3ccccc3)CCC2=O)c1 (stereo not drawn),2,29*,-3,-5,-13,3
Clc1ccc(-c2nnc(CSc3nnc(-c4cccs4)n3Cc3ccccc3)o2)cc1,12,29*,-17,-2,-19,30*
COc1ccc(CN([C@H](CO)CC(C)C)S(=O)(=O)N(Cc2ccccc2)[C@H](CO)CC(C)C)cc1,17,18,-10,-1,-32,41*
Cc1c(C(C)C)c(=O)n(-c2ccc(S(=O)(=O)NC3CCCCC3)cc2)n1C,15,30*,-7,2,-14,2
CCN(CC)S(=O)(=O)c1cccc(NC(=O)/C=C/c2ccc([N+](=O)[O-])cc2)c1,10,3,-16,3,-10,2
CCOC(=O)/C(C#N)=C/C=C1\C=Cc2ccccc2N1CC,3,1,-3,2,-8,-1
COc1ccc(-c2ccc3c(c2)C2CC3CCN2C(=O)C2CCCCC2)cc1 (stereo not drawn),1,15,-11,1,-9,15
Cc1sc2ncnc(N/N=C/c3ccc(O)cc3)c2c1C,3,-4,19,2,-2,-1
